Data on 39 compounds can be found in ChEMBL document CHEMBL1131605, “Synthesis and pharmacological activity of triazolo[1,5-a]triazine derivatives inhibiting eosinophilia” (1998).

SMILES strings stand for the structures.

By inhibition in vivo is commonly meant the change of the read-out against control, counted positive when it falls.

The subject of one assay is Rattus norvegicus. Put plainly: Percent inhibition value on the Sephadex-induced lung eosinophilia model at an intraperitoneal (ip) dose of 30 mg/kg. In kind it is functional. In a few lines: (§1)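 Male Wistar rats, five per group; Sephadex G-200 (0.5 mg/mL in sterile saline, swollen by boiling 5 h), 1 mL injected via tail vein on days 0, 3 and 5; drug or vehicle given ip 10 min before each Sephadex injection. Day 7: lavage with heparinized PBS (37 °C), repeated, pooled; cells counted microscopically. Inhibition (%) from group-mean eosinophil/total-cell ratio versus vehicle.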
Turning to `Cn1cnc2ccccc2c1=S`, the inhibition in vivo at 30 mg/kg is 22%. As for `CNc1nc(NC)n2ncnc2n1`, the inhibition in vivo at 30 mg/kg is 38%. `Cn1cnc2nc(-c3ccc(Cl)cc3)nn2c1=S`: the inhibition in vivo at 30 mg/kg was 92%. On to `Cn1cnc2ncnn2c1=S`, for which the inhibition in vivo at 30 mg/kg was found to be 69%. With `Cn1cnc2ncnc-2c1S`, the inhibition in vivo at 30 mg/kg stood at 9%.

For `Cn1cnc2nc(-c3ccc(C#N)cc3)nn2c1=S`, the inhibition in vivo at 30 mg/kg amounted to 79%. With `Cn1c(-c2ccccc2)nc2ncnn2c1=S`, the inhibition in vivo at 30 mg/kg came to 29%. In the case of `c1nc2nc(NC3CCCCC3)nc(NC3CCCCC3)n2n1`, the inhibition in vivo at 30 mg/kg was 1%. On to `CCOc1ncnc2ncnn12`, for which the inhibition in vivo at 30 mg/kg was determined as 6%. Same read-out and setting: the result for `CSc1nc(N)nc2ncnn12` reads -29%; that for `CCOC(=O)C(=O)Nc1nc2ncn(C)c(=S)n2n1`, -2%. With `Cn1cnc2ncnn2c1=O`, the inhibition in vivo at 30 mg/kg stood at 17%.

In the case of `Cc1nc2ncnn2c(=S)n1C`, the inhibition in vivo at 30 mg/kg was 18%.

In the case of `Cn1cnc2nncc-2c1S`, the inhibition in vivo at 30 mg/kg is -13%. In the case of `CCCCn1cnc2ncnn2c1=S`, the inhibition in vivo at 30 mg/kg stood at 23%. As to `CCCn1cnc2ncnn2c1=S`, the inhibition in vivo at 30 mg/kg came to 49%. For `CNC(=S)n1nc(SC)nc1N`, the inhibition in vivo at 30 mg/kg amounted to 54%. Regarding `Cn1cnc2nc(-c3ccccc3)nn2c1=S`, the inhibition in vivo at 30 mg/kg is -1%. Consider `CSc1nc(N)n2ncnc2n1`, for which the inhibition in vivo at 30 mg/kg is -7%.

Another assay has as its system Rattus norvegicus. Put plainly: Percent inhibition value on the Sephadex-induced lung eosinophilia model at an intraperitoneal (ip) dose of 0.1 mg/kg. In kind it is functional. The gist of the method:
as §1
For `C[C@@H]1C[C@H]2[C@@H]3CCC4=CC(=O)C=C[C@]4(C)[C@@]3(F)[C@@H](O)C[C@]2(C)[C@@]1(O)C(=O)CO` [DEXAMETHASONE], the inhibition in vivo at 0.1 mg/kg was 95%.

The subject of a further assay is Rattus norvegicus. The assay is described as follows: Percent inhibition value on the Sephadex-induced lung eosinophilia model at an intraperitoneal (ip) dose of 3 mg/kg. It is filed as functional. The gist of the method: as §1
Regarding `Cn1cnc2nc(-c3ccc(Br)cc3)nn2c1=S`, the inhibition in vivo at 3 mg/kg came out at 84%.

For `C/N=C(\S)n1nc(Cc2ccccc2)nc1N`, the inhibition in vivo at 3 mg/kg was -24%. As to `C/N=C(\S)n1nc(-c2ccc(-c3ccccc3)cc2)nc1N`, the inhibition in vivo at 3 mg/kg was 58%.

Turning to `C/N=C(\S)n1nc(-c2cccs2)nc1N`, the inhibition in vivo at 3 mg/kg was -7%.

On to `Cc1nc2nc(-c3ccc(Cl)cc3)nn2c(=S)n1C`, for which the inhibition in vivo at 3 mg/kg was 60%. For `Cn1cnc2nc(-c3ccc(Cl)cc3)nn2c1=S`, the inhibition in vivo at 3 mg/kg was found to be 90%. Take `C/N=C(\S)n1nc(-c2ccc(Cl)c3ccccc23)nc1N`: the inhibition in vivo at 3 mg/kg worked out at 14%.

For `C/N=C(\S)n1nc(C#Cc2ccccc2)nc1N`, the inhibition in vivo at 3 mg/kg was found to be 0%.

As to `C/N=C(\S)n1nc(Oc2ccccc2)nc1N`, the inhibition in vivo at 3 mg/kg is -5%. In the case of `CNC(=S)n1nc(/N=C/c2ccccc2)nc1N`, the inhibition in vivo at 3 mg/kg was 37%.

Turning to `C/N=C(\S)n1nc(/C=C/c2ccc(Cl)cc2)nc1N`, the inhibition in vivo at 3 mg/kg is 25%. Consider `Cn1cnc2nc(-c3ccc(Cl)c(Cl)c3)nn2c1=S`, for which the inhibition in vivo at 3 mg/kg is 89%. As to `C/N=C(\S)n1nc(-c2ccc(Cl)cn2)nc1N`, the inhibition in vivo at 3 mg/kg was -2%. `Cn1cnc2nc(-c3ccc(F)cc3)nn2c1=S`: the inhibition in vivo at 3 mg/kg turned out to be 38%.

With `Cn1cnc2nc(-c3ccc(Cl)cc3Cl)nn2c1=S`, the inhibition in vivo at 3 mg/kg turned out to be 90%.

Regarding `Cn1cnc2nc(-c3ccc(C(F)(F)F)cc3)nn2c1=S`, the inhibition in vivo at 3 mg/kg amounted to 87%. With `Cn1c(-c2ccccc2)nc2nc(-c3ccc(Cl)cc3)nn2c1=S`, the inhibition in vivo at 3 mg/kg turned out to be 5%. Consider `C/N=C(\S)n1nc(-c2ccco2)nc1N`, for which the inhibition in vivo at 3 mg/kg is 18%. For `C/N=C(\S)n1nc(-c2ccc(Cl)nc2)nc1N`, the inhibition in vivo at 3 mg/kg was -9%.

For the compound `C/N=C(\S)n1nc(-c2ccc(Cl)cc2)nc1N`, the inhibition in vivo at 3 mg/kg was 88%.
